The record followed here is ChEMBL document CHEMBL3227929, “Synthesis and evaluation for diuretic activity of 1-substituted 6-chloro-5-sulfamylindolines” (1979).

Type in all cases: functional
The test system of assay [1] is Rattus norvegicus. Description: Diuretic activity in Wistar rat assessed as sodium level in excreted urine at 50 mg/kg, po measured after 0 to 5 hrs by flame photometric analysis relative to urea-treated control. An outline of the steps:
(§1)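 Female Wistar rats (150-200 g), groups of six, fasted 16 h, dosed orally at 50 mg/kg in 1% saline (15 mL/kg). Housed singly in metabolic cages with water ad libitum. Urine collected 0-5 h and 5-24 h. Na+ and K+ measured by flame photometry as mean mequiv, volume as mean mL. Each expressed as a ratio to a urea group (1000 mg/kg) run alongside vehicle control.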

Assay [2] concerns Rattus norvegicus. Put plainly: Diuretic activity in Wistar rat assessed as volume of excreted urine at 50 mg/kg, po measured after 5 to 24 hrs relative to urea-treated control. In short, it runs like this: as §1
Assay [3] relates to Rattus norvegicus. Put plainly: Diuretic activity in Wistar rat assessed as volume of excreted urine at 50 mg/kg, po measured after 0 to 5 hrs relative to urea-treated control. In short, it runs like this: as §1
Assay [4] concerns Rattus norvegicus. Description: Diuretic activity in Wistar rat assessed as potassium level in excreted urine at 50 mg/kg, po measured after 0 to 5 hrs by flame photometric analysis relative to urea-treated control. An outline of the steps:
as §1

In assay [5] the test system is Rattus norvegicus. Put plainly: Diuretic activity in Wistar rat assessed as potassium level in excreted urine at 50 mg/kg, po measured after 5 to 24 hrs by flame photometric analysis relative to urea-treated control. An outline of the steps:
as §1

Assay [6] deals with Rattus norvegicus. Put plainly: Diuretic activity in Wistar rat assessed as sodium level in excreted urine at 50 mg/kg, po measured after 5 to 24 hrs by flame photometric analysis relative to urea-treated control. In short, it runs like this: as §1

In the case of `NS(=O)(=O)c1cc(C(=O)O)c(NCc2ccco2)cc1Cl` [FUROSEMIDE], the Ratio with Rattus norvegicus [1] came to 9.63; with Rattus norvegicus [2] it was 1.08; with Rattus norvegicus [3], 2.75; with Rattus norvegicus [4] it was 1.12; in the assay on Rattus norvegicus [5] it was 1.31; in the assay with Rattus norvegicus [6], 0.96.

Consider `NS(=O)(=O)c1cc2c(cc1Cl)N=CNS2(=O)=O` [CHLOROTHIAZIDE], for which the Ratio in the assay on Rattus norvegicus [1] turned out to be 1.9; in the assay on Rattus norvegicus [2] it was 1; in the assay on Rattus norvegicus [3] it was 1.3; with Rattus norvegicus [4], 1.5; with Rattus norvegicus [5], 1; in the assay with Rattus norvegicus [6], 1.1.

In the case of `NS(=O)(=O)c1cc2c(cc1Cl)N(C(=O)c1ccco1)CC2`, the Ratio in the assay on Rattus norvegicus [1] was determined as 0.46; with Rattus norvegicus [2], 0.87; in the assay with Rattus norvegicus [3], 0.31; with Rattus norvegicus [4], 0.38; in the assay on Rattus norvegicus [5], 1.23; with Rattus norvegicus [6] it was 1.2.

Regarding `CC(=O)N1CCc2cc(S(N)(=O)=O)c(Cl)cc21`, the Ratio in the assay on Rattus norvegicus [1] came to 0.63; with Rattus norvegicus [2] it was 0.72; in the assay on Rattus norvegicus [3], 0.53; in the assay on Rattus norvegicus [4], 0.53; in the assay on Rattus norvegicus [5], 1.1; with Rattus norvegicus [6], 1.09.

Consider `CCCCN1CCc2cc(S(N)(=O)=O)c(Cl)cc21`, for which the Ratio in the assay with Rattus norvegicus [1] amounted to 0.98; in the assay on Rattus norvegicus [2], 0.9; in the assay with Rattus norvegicus [3], 0.7; in the assay with Rattus norvegicus [4], 0.78; in the assay with Rattus norvegicus [5], 1.06; with Rattus norvegicus [6], 1.15.

Consider `NS(=O)(=O)c1cc(C(=O)NN2CCc3cc(S(N)(=O)=O)c(Cl)cc32)ccc1Cl`, for which the Ratio with Rattus norvegicus [1] is on record as 1.47; in the assay with Rattus norvegicus [2], 1.26; with Rattus norvegicus [3], 0.99; in the assay with Rattus norvegicus [4], 1.09; with Rattus norvegicus [5], 1.18; with Rattus norvegicus [6], 1.24.

With `NS(=O)(=O)c1cc2c(cc1Cl)N(C(=O)c1ccccc1)CC2`, the Ratio in the assay on Rattus norvegicus [1] was 0.79; in the assay on Rattus norvegicus [2], 0.85; with Rattus norvegicus [3] it was 0.83; in the assay with Rattus norvegicus [4] it was 0.41; in the assay on Rattus norvegicus [5], 1.1; in the assay with Rattus norvegicus [6], 1.08.

On to `CCCC(=O)N1CCc2cc(S(N)(=O)=O)c(Cl)cc21`, for which the Ratio came out at 1.04 with Rattus norvegicus [1]; 0.96 in the assay with Rattus norvegicus [2]; 0.54 in the assay with Rattus norvegicus [3]; 0.53 in the assay on Rattus norvegicus [4]; 1.17 in the assay with Rattus norvegicus [5]; 1.3 in the assay with Rattus norvegicus [6].

Regarding `Cl.NS(=O)(=O)c1cc2c(cc1Cl)NCC2`, the Ratio in the assay with Rattus norvegicus [1] turned out to be 0.95; in the assay with Rattus norvegicus [2], 0.94; in the assay on Rattus norvegicus [3], 0.62; with Rattus norvegicus [4], 0.76; in the assay with Rattus norvegicus [5], 0.83; in the assay on Rattus norvegicus [6], 1.02.

Take `NS(=O)(=O)c1cc2c(cc1Cl)N(Cc1ccccc1)CC2`: the Ratio in the assay with Rattus norvegicus [1] worked out at 1; in the assay with Rattus norvegicus [2], 1.8; in the assay on Rattus norvegicus [3], 0.77; in the assay on Rattus norvegicus [4] it was 0.73; in the assay on Rattus norvegicus [5], 1.2; in the assay with Rattus norvegicus [6], 1.3.

With `NS(=O)(=O)c1cc2c(cc1Cl)N(Cc1ccco1)CC2`, the Ratio in the assay with Rattus norvegicus [1] was determined as 0.29; with Rattus norvegicus [2], 1; in the assay on Rattus norvegicus [3] it was 0.15; in the assay on Rattus norvegicus [4], 0.24; in the assay with Rattus norvegicus [5] it was 1.29; in the assay on Rattus norvegicus [6], 1.09.
